Test results as given in PubChem BioAssay AID1448 (The Scripps Research Institute Molecular Screening Center, 2008).
The whole screen tested about 220,000 compounds, of which about 630 (0.29%) were called active. The sample holds actives, similar compounds and a random draw of the others, so the mix is not that of the screen. Values without a mark were called inactive.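 The calls were made as follows: active = activation above its plate's cutoff, the mean activation of the plate's test wells plus 3 SD (cut at about 12% in these data); inactive = the rest.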

Biological target: Mucolipin-3 (Homo sapiens) (UniProt Q8TDD5)
Sequence (Q8TDD5 whole entry, looked up): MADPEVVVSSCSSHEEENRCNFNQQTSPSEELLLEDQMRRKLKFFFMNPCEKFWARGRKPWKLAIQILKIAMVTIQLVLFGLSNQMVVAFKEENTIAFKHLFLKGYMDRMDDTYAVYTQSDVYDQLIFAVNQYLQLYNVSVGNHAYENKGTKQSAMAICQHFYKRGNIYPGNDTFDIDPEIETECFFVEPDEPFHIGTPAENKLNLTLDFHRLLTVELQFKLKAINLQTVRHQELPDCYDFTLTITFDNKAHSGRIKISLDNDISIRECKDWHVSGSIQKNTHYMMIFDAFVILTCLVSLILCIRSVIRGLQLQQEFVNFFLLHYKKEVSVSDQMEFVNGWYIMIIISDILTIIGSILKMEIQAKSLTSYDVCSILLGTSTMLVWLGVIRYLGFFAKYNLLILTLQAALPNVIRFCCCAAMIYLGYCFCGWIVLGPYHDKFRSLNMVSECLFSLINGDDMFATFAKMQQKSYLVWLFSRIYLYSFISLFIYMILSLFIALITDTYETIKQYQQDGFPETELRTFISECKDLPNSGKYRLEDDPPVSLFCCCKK
Assay: activators of mucolipin-3 cation channel – cell-based, HEK293 TRPML3-YFP, Fluo-8 calcium fluorescence, 3 µM, primary screen (AID 1448);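 also: 0% = DMSO only wells and 100% = carbachol wells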
Settings: at 3 µM, active compounds read high, 100% = the carbachol control signal
Outline: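 Material: TRPML3-YFP stable HEK293 cells | Dosing: One concentration, 3 µM nominal, 0.3% DMSO | Timing: 125 s total fluorescence read per well | Technique: Fluo-8 calcium dye fluorescence, ex 470-495, em 515-575 nm | Measure: Percent activation from peak-to-basal fluorescence ratio, scaled between DMSO and carbachol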

| SMILES | activation |
| --- | --- |
| C[C@@H](NC(=O)OC(C)(C)C)c1nnc(S(=O)(=O)Cc2ccccc2)o1 | 1.12% |
| O=C(O)C(c1ccccc1)C1(O)CCCCC1 (configuration not stated) | 1.12% |
| COc1cc(OC)cc(C(=O)N[C@H](C(=O)OCC(=O)NC(C)c2ccccc2)C(C)C)c1 (some centres not stated) | 17.2% (active) |
| CC(C)CNC(=O)C(=O)Nc1ccc(N(C)C)cc1 | 1.3% |
| COc1ccc(NS(=O)(=O)c2ccc(Oc3c(C#N)cccc3C#N)cc2)cc1 | 4.31% |
| CCOc1ccc(CN2CCN(Cc3ccc(C)o3)CC2CCO)cc1 (configuration not stated) | 1.1% |
| Cc1ccc(O)c(NC(=S)NC(=O)COc2ccc(Br)cc2)c1 | 20.5% (active) |
| C=C(C)Cn1c(C)cc(C)c(S(=O)(=O)c2ccccc2C)c1=O | 42% (active) |
| Cc1cc(Cl)ccc1OCc1nc(-c2ccncc2)no1 | -0.07% |
| Cc1cc(C)cc(C(=O)NCC(=O)OCC(=O)N2CCCCC2)c1 | 0.67% |
| Cc1ccccc1C(=O)NNC(=O)CN1C(=O)c2ccccc2C1=O | 1.17% |
| COc1ccc(S(=O)(=O)N2CCOCC2)c(C)c1C | 0.66% |
| COc1ccc(C2(CNC(=O)C(c3ccccc3)c3ccccc3)CCOCC2)cc1OC | 0% |
| COc1ccc(N(CCC#N)S(=O)(=O)c2ccc(Cl)cc2)cc1 | 11.9% (active) |
| CC(C)CN(CC(C)C)CC(O)CN(c1ccccc1)S(=O)(=O)c1ccccc1[N+](=O)[O-] (configuration not stated) | -1.13% |
| O=C(CSc1nc2ccc(Nc3nc(N4CCOCC4)nc(N4CCOCC4)n3)cc2s1)NCc1ccco1 | 0.56% |
| Cc1cc2nc3c(=O)n(Cc4ccccc4)c(=O)[nH]c3nc2cc1N | 23.9% (active) |
| O=C(Nc1ccccc1C(=O)O)c1cc(S(=O)(=O)N2CCCCC2)cs1 | -0.64% |
| COc1ccc(F)cc1S(=O)(=O)N1CCCCC1 | 0.95% |
| CCN(CC)C(=O)CSc1nc2ccccc2n1CC(=O)N1CCN(c2ccccc2OC)CC1 | -0.02% |
| NS(=O)(=O)c1ccc(NC(=O)COC(=O)c2cc3ccccc3oc2=O)cc1 | 0.31% |

| SMILES | activation |
| --- | --- |
| COc1cccc(CC(=O)N2CCCC(CCC(=O)N3CCN(c4ccccn4)CC3)C2)c1 (configuration not stated) | 2.9% |
| CCCN(C(=O)CSc1nnnn1C)c1c(N)n(Cc2ccccc2)c(=O)[nH]c1=O | -0.23% |
| COCCNc1nc2nonc2nc1N1CCCC1c1nccs1 (configuration not stated) | 0.19% |
| CCN(CC)c1ccc2cc(C(N)=O)/c(=N\NC(=O)c3ccncc3)oc2c1 | 22.1% (active) |
| Cc1cc(C)nc(/N=C2\NC(=O)CC(C(=O)O)N2c2ccc(Cl)cc2Cl)n1 (configuration not stated) | 0.53% |
| CC(NC(=O)COC(=O)C1CCN(S(=O)(=O)c2ccccc2C(F)(F)F)CC1)c1ccccc1 (configuration not stated) | -0.74% |
| CC(C)n1c(CN2CCN(Cc3ccccc3)CC2)nc2ccccc21 | 0.13% |
| COc1ccc(N2C(=O)c3cccc4cccc(c34)C2=O)nn1 | -0.51% |
| CC(C)CCC(C)NC(=O)c1ccc2nccnc2c1 (configuration not stated) | -0.61% |
| O=[N+]([O-])/C=C1\CCCCCN1 | 0.64% |
| COc1ccc(S(=O)(=O)N(C)CC(=O)N2CCCC2)cc1Cl | 0.85% |
| CC(C)C(=O)Nc1cccc(NC(=S)NC(=O)C(c2ccccc2)c2ccccc2)c1 | 1.07% |
| COc1cc(OC)c(-n2c(C)cc(C=O)c2C)cc1Cl | -0.32% |
| Cc1ccc(C(=O)N2CCN(S(=O)(=O)N3CCOCC3)CC2)cc1 | 0.24% |
| CCC(C)NC(=O)c1ccc(N2CCC3(CC2)OCCO3)c([N+](=O)[O-])c1 (configuration not stated) | -0.07% |
| COc1ccc(S(=O)(=O)N2CCCCC2)cc1Br | 9.19% |
| O=C(CN1CCN(c2nc(-c3ccccc3)cs2)CC1)NCc1ccc2c(c1)OCO2 | 0.02% |
| CCn1c(Cc2ccccc2)nnc1SCC(=O)Nc1ccccc1 | -0.27% |
| Cc1nc2sc(C(=O)c3ccccc3)c(N)c2c2c1CCCC2 | -0.35% |
| Nc1c(C(=O)c2cccs2)sc2nsc(SCCN3CCCCC3)c12 | 23.1% (active) |
| Cc1[nH]n(-c2ccccc2)c(=O)c1N=Nc1ccccc1C(=O)N1CCCCC1 | 0.09% |

| SMILES | activation |
| --- | --- |
| COc1ccc(-c2noc(CN(C)S(=O)(=O)c3ccc(C)cc3)n2)cc1 | 138% (active) |
| CN(CCc1ccccn1)S(=O)(=O)c1ccc2c3c(cccc13)C(=O)N2 | 0.24% |
| Cc1cccc(-n2cnc(C(=O)NNC(=S)Nc3ccccc3)c2)n1 | 0.89% |
| O=C(CC(=O)Nc1ccc(Cl)c(Cl)c1)N/N=C/c1ccc(O)cc1 | 0.24% |
| CCCCCCCCCCOC(=O)C[N+](C)(C)CC1CCCCC1O (configuration not stated) | -0.99% |
| Cc1ccccc1-n1nc(C)c2c1N=C1C(Cl)=CC(Cl)=CN1C2c1ccc(C(=O)O)cc1 (configuration not stated) | 0.62% |
| O=C(NNC(=S)NCc1ccco1)C(c1ccccc1)c1ccccc1 | 0.93% |
| Cc1nnc(C)c2c(C)n(N)c(C)c12 | 0.94% |
| COc1ccc(C[C@H]2CN3C(=NC[C@H]3C)N2CCNC(=O)CCC2CCCCC2)cc1 | 0.4% |
| COc1ccc(Br)cc1CN(C)CC(=O)Nc1cc(Cl)cc(Cl)c1 | 0.63% |
| CCN(CC)C(=O)CC1(c2ccccc2OC)CCOC(C(C)C)C1 (configuration not stated) | 17.3% (active) |
| COc1ccc(CNC(=O)CN(Cc2ccc(Cl)cc2)S(C)(=O)=O)cc1 | 0.83% |
| O=C(Nc1ccc(S(=O)(=O)Nc2nccs2)cc1)c1cc(-c2ccncc2)nc2ccccc12 | 0.93% |
| O=C(NCCN1C(=O)S/C(=C\c2cccnc2)C1=O)c1ccc(S(=O)(=O)N2CCCC2)cc1 | -0.11% |
| Cc1ccc(C(NC(=O)N2CCCC2)C(Cl)(Cl)Cl)cc1F (configuration not stated) | -0.15% |
| COc1ccc(/C=N/NC(=O)C(C)N(c2ccc(OC)cc2)S(C)(=O)=O)cc1 (configuration not stated) | 0.53% |
| CC(C[N+](C)(C)C)OC(N)=O (configuration not stated) | 3.52% |
| CN(C)c1ccc(/C=C2\NC(=S)N(Cc3ccccc3)C2=O)cc1 | 19.5% (active) |
| COCCCNC(=S)NC(=O)c1ccccc1 | 0.01% |
| O=S(=O)(c1ccc(NC(=S)NN=C(C2CC2)C2CC2)cc1)N1CCOCC1 | 0.74% |
